Columns and labels:
[1] = Stability of compound in mini gut model at 24 hrs by LC-MS analysis; format: ADME, tissue-based
Method in brief: (§1)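 Compound 20 μM (DMSO vehicle, final 0.22%) incubated anaerobically at 37 °C in mGAM inoculated with donor 1 fecal slurry (1:10 slurry, 50 μL into 450 μL) and in bacteria-free mGAM as reference, up to 24 h, triplicate. Samples mixed with 3 volumes cold acetonitrile, centrifuged 21,100g 15 min 4 °C; supernatant analysed by LC–MS (45 °C, 0.45 mL/min) for remaining parent drug.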

[2] = Drug metabolism in mini gut model assessed as metabolite formation by LC-MS/MS analysis; format: ADME, tissue-based
Method in brief: (§2)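 Anaerobic mini gut model: stool homogenized in pre-reduced mGAM (10 mL/g), settled 5 min, 50 μL slurry into 450 μL mGAM; compound 20 μM in DMSO (final DMSO 0.22%); 37 °C, 5% H₂/10% CO₂/85% N₂, up to 24 h; donor 1; triplicate. Supernatant acetonitrile-precipitated (1:3), LC–MS at 45 °C, 0.45 mL/min; metabolites analysed versus feces-free reference incubation in mGAM.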

[3] = Drug metabolism in human gut microbes assessed as metabolite formation by LC-MS/MS analysis; format: ADME; method in brief: as §2
[4] = Stability of compound in mini gut model assessed as half life by LC-MS analysis; format: ADME, tissue-based; method in brief: as §1
[5] = Stability in human gut microbes assessed as half life by LC-MS analysis; format: ADME; method in brief: as §1

Stability [1] | Drug metabolism [2] | Drug metabolism [3] | half-life [4] [min] | half-life [5] [min] | Compound
 | Metabolite_Notdetected | Metabolite_Notdetected | > 2880 | > 2880 | CCCCNc1ccc(C(=O)OCCOCCOCCOCCOCCOCCOCCOCCOCCOC)cc1 [BENZONATATE]
Unstable | Metabolite_Notdetected | Metabolite_Notdetected |  |  | O=C([O-])[C@H]1/C(=C/CO)O[C@@H]2CC(=O)N21.[K+] [CLAVULANATE POTASSIUM]
 | Metabolite_Notdetected | Metabolite_Detected |  |  | CCN(CC)C(=O)/C(C#N)=C/c1cc(O)c(O)c([N+](=O)[O-])c1 [ENTACAPONE]
 | Metabolite_Notdetected | Metabolite_Notdetected | > 2880 | > 2880 | NS(=O)(=O)c1cc2c(cc1Cl)NCNS2(=O)=O [HYDROCHLOROTHIAZIDE]
 | Metabolite_Notdetected | Metabolite_Detected |  |  | COC1=C(OC)C(=O)C(CCCCCCCCCCO)=C(C)C1=O [IDEBENONE]
 | Metabolite_Notdetected | Metabolite_Detected | 1800 | 1800 | N[C@@H](Cc1ccc(O)c(O)c1)C(=O)O [LEVODOPA]
Unstable | Metabolite_Detected | Metabolite_Detected |  |  | O=S(=O)([O-])CCS.[Na+] [MESNA]
 | Metabolite_Notdetected | Metabolite_Detected | 600 | 600 | C1N2CN3CN1CN(C2)C3 [METHENAMINE]
Unstable | Metabolite_Detected | Metabolite_Detected |  |  | CCCc1nc(C(C)(C)O)c(C(=O)OCc2oc(=O)oc2C)n1Cc1ccc(-c2ccccc2-c2nnn[nH]2)cc1 [OLMESARTAN MEDOXOMIL]

Compound | Stability [1] | Drug metabolism [2] | Drug metabolism [3] | half-life [4] [min] | half-life [5] [min]
Cl.Oc1noc2c1CCNC2 | Unstable | Metabolite_Notdetected | Metabolite_Notdetected |  | 

Reference: ChEMBL document CHEMBL5029186, “Searching for New Microbiome-Targeted Therapeutics through a Drug Repurposing Approach” (J Med Chem, 2021)
